Columns and labels:
Rattus norvegicus [1] = assay: Compound was tested for antiinflammatory activity in rats by carrageenam edema test after peroral administration of 200 mg/kg dose; type: functional; conditions: route oral
Outline: (§1)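 CD-COBS rats, both sexes. The drug was given orally as a suspension in 1% acacia gum (10 mL/kg), then carrageenan foot edema was induced per Winter et al. Read-out was % inhibition of edema; N = 5 rats per group; Dunnet's test. "No significant effect" means inhibition below 15%.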

Rattus norvegicus [2] = assay: Compound was tested for antiinflammatory activity in rats by adjuvant arthritis test after peroral administration of 50 mg/kg dose; no significant effect; type: functional, organism-based; design: dose 50 mg/kg
Rattus norvegicus [3] = assay: Compound was tested for antiinflammatory activity in rats by adjuvant arthritis test after peroral administration of 50 mg/kg dose; type: functional; conditions: route oral
Rattus norvegicus [4] = assay: Compound was tested for antiinflammatory activity in rats by carrageenam edema test after peroral administration of 200 mg/kg dose; no significant effect; type: functional, organism-based; design: dose 200 mg/kg; outline: as §1
Rattus norvegicus [5] = assay: Compound was tested for antiinflammatory activity in rat by carrageenam edema test after peroral administration of 200 mg/kg dose; type: functional; conditions: route oral; outline: as §1
Rattus norvegicus [6] = assay: Compound was tested for antiinflammatory activity in rat by adjuvant arthritis test after peroral administration of 50 mg/kg dose; no significant effect; type: functional, organism-based; design: dose 50 mg/kg
Rattus norvegicus [7] = assay: Compound was tested for antiinflammatory activity in rats by carrageenam induced pleurisy test at dose of 200 mg/kg, po,% reduction in leucocytes; type: functional
Outline: (§2)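 Rats were dosed orally (1% acacia gum suspension) at 48, 24 and 1 h before intrapleural carrageenan, per Di Rosa et al. Pleural exudate was assessed 6 h later as % reduction in volume and in leucocytes; N = 8 rats per group; Dunnet's test.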

Mus musculus = assay: Compound was tested for analgesic activity in mice by phenylquinone writhing test at dose of 200 mg/kg, po; type: functional
Outline: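 Female mice received the drug orally in 1% acacia gum suspension (20 mL/kg) 1 h before i.p. 0.2 mL of 0.2% phenylquinone. Animals were caged individually and abdominal contractions counted over 20 min after injection; N = 4 mice per group; Dunnet's test.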

Rattus norvegicus [8] = assay: Compound was tested for antiinflammatory activity in rats adjuvant arthritis test after peroral administration of 50 mg/kg dose; type: functional; conditions: route oral
[9] = Compound was tested for lethal dose in mice after oral administration; type: ADME, organism-based; conditions: mouse, in vivo
Outline: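 CD1 mice of both sexes given single oral dose of compound suspended in 1% acacia gum (20 mL/kg); LD50 calculated by probit method.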

Rattus norvegicus [10] = assay: Compound was tested for antiinflammatory activity in rats by carrageenam induced pleurisy test at dose of 200 mg/kg, po; type: functional; outline: as §2
Rattus norvegicus [11] = assay: Compound was tested for antiinflammatory activity in rat by adjuvant arthritis test after peroral administration of 50 mg/kg dose; type: functional; conditions: route oral
Rattus norvegicus [12] = assay: Compound was tested for antiinflammatory activity in rat by carrageenam edema test after peroral administration of 200 mg/kg dose; no significant effect; type: functional, organism-based; design: dose 200 mg/kg; outline: as §1
Rattus norvegicus [13] = assay: Compound was tested for antiinflammatory activity in Rat by carrageenam edema test after peroral administration of 200 mg/kg dose; type: functional; conditions: route oral; outline: as §1

| SMILES | inhibition in vivo at 200 mg/kg (Rattus norvegicus [1]) | inhibition (Rattus norvegicus [2]) | inhibition in vivo at 50 mg/kg (Rattus norvegicus [3]) | other results |
| --- | --- | --- | --- | --- |
| COc1ccc(CC(=O)Nc2ccccc2-c2ccccc2NCCN(C)C)cc1 | 65% | No significant effect | – | – |
| COc1ccc(CC(=O)Nc2ccccc2-c2ccccc2NCCCN(C)C)cc1 | 16% | No significant effect | – | – |
| Nc1ccccc1-c1ccccc1NC(=O)Cc1ccc(O)cc1 | 37% | No significant effect | – | – |
| CC(=O)Oc1ccccc1C(=O)O [ASPIRIN] | 40% | – | 32% | – |
| CCNc1ccccc1-c1ccccc1NC(=O)Cc1ccccc1 | 30% | No significant effect | – | – |
| CCN(CC)CCCNc1ccccc1-c1ccccc1NC(=O)Cc1ccc(Cl)cc1 | – | – | 29% | inhibition (Rattus norvegicus [4]): No significant effect |
| CCN(CC)CCNc1ccccc1-c1ccccc1NC(=O)Cc1ccccc1 | – | – | – | inhibition in vivo at 200 mg/kg (Rattus norvegicus [5]): 17%; inhibition (Rattus norvegicus [6]): No significant effect |
| CN(C)CCCNc1ccccc1-c1ccccc1NC(=O)Cc1ccc(Cl)cc1 | – | – | 30% | inhibition (Rattus norvegicus [4]): No significant effect |
| CCCNc1ccccc1-c1ccccc1NC(=O)Cc1ccc(Cl)cc1 | 33% | No significant effect | – | – |
| CCN(CC)CCCNc1ccccc1-c1ccccc1NC(=O)Cc1ccc([N+](=O)[O-])cc1 | – | – | 16% | inhibition (Rattus norvegicus [4]): No significant effect |
| CCCCC1C(=O)N(c2ccccc2)N(c2ccccc2)C1=O [PHENYLBUTAZONE] | 42% | – | – | Reduction (Rattus norvegicus [7]): 35%; inhibition in vivo at 200 mg/kg (Mus musculus): 45%; inhibition in vivo at 50 mg/kg (Rattus norvegicus [8]): 66%; LD50 [9]: 650 mg/kg; Reduction (Rattus norvegicus [10]): 43% |
| CNc1ccccc1-c1ccccc1NC(=O)Cc1ccc([N+](=O)[O-])cc1 | – | – | 16% | inhibition (Rattus norvegicus [4]): No significant effect |
| CNc1ccccc1-c1ccccc1NC(=O)Cc1ccc(OC)cc1 | 20% | – | 22% | – |
| CCN(CC)CCNc1ccccc1-c1ccccc1NC(=O)Cc1ccc(N)cc1 | 33% | No significant effect | – | – |
| CCNc1ccccc1-c1ccccc1NC(=O)Cc1ccc(O)cc1 | 45% | No significant effect | – | – |
| CNc1ccccc1-c1ccccc1NC(=O)Cc1ccc(O)cc1 | 17% | No significant effect | – | – |
| CN(C)CCCNc1ccccc1-c1ccccc1NC(=O)Cc1ccc([N+](=O)[O-])cc1 | – | – | – | inhibition in vivo at 50 mg/kg (Rattus norvegicus [11]): 24%; inhibition (Rattus norvegicus [12]): No significant effect |
| CCN(CC)CCNc1ccccc1-c1ccccc1NC(=O)Cc1ccc([N+](=O)[O-])cc1 | – | – | – | inhibition in vivo at 200 mg/kg (Rattus norvegicus [5]): 54%; Reduction (Rattus norvegicus [7]): 35%; inhibition in vivo at 200 mg/kg (Mus musculus): 34%; inhibition in vivo at 50 mg/kg (Rattus norvegicus [8]): 33%; LD50 [9]: 1130 mg/kg; Reduction (Rattus norvegicus [10]): 48% |
| CN(C)CCNc1ccccc1-c1ccccc1NC(=O)Cc1ccc([N+](=O)[O-])cc1 | – | – | – | inhibition in vivo at 200 mg/kg (Rattus norvegicus [13]): 54%; inhibition (Rattus norvegicus [6]): No significant effect |
| CN(C)CCNc1ccccc1-c1ccccc1NC(=O)Cc1ccc(N)cc1 | 16% | No significant effect | – | – |

From ChEMBL document CHEMBL1121840, “Synthesis and antiinflammatory activity of 2,2'-diaminobiphenyl derivatives” (J Med Chem, 1981)
